From article PMC7704577 (Bioorganic & medicinal chemistry letters, 2020)
Bridge positions count the residues as written; N and C are the ends. Square brackets hold non-standard residues; d marks the D form. Peptide text beside a SMILES is read from it. * marks the point of attachment. NODAGA = O=C(O)CN1CCN(CC(=O)O)CCN(C(CCC(=O)*)C(=O)O)CC1; Nle = CCCC[C@H](N)C(=O)O

Legend:
[1] = molecular target: MC1 receptor (B16/F10 melanoma cells) (Mus musculus, UniProt Q01727); assay: In vitro competitive receptor binding assay on B16/F10 melanoma cells
Chain of MC1 receptor (B16/F10 melanoma cells) (Q01727 whole entry): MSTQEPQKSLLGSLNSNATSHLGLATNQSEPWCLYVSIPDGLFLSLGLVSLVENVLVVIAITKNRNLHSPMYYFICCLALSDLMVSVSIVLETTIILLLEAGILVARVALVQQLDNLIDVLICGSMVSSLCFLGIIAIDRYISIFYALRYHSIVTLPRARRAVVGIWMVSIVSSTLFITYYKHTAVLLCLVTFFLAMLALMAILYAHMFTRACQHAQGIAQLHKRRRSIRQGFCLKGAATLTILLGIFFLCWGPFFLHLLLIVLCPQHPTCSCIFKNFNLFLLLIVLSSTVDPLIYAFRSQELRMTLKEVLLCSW
Method in brief: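 Competitive displacement on intact B16/F10 cells (0.5×10^5/well, n = 3; assay run in triplicate): 2 h at 25 °C with ~30,000 cpm 125I-(Tyr2)-NDP-MSH plus 10−12 to 10−5 M test peptide in MEM binding medium (25 mM HEPES pH 7.4, 0.2% BSA, 0.3 mM 1,10-phenanthroline). Cells rinsed twice in ice-cold 0.2% BSA/PBS, lysed in 1 N NaOH 5 min, gamma-counted; IC50 by curve fit.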

MC1R = details: no reference given; cited from earlier work

Compound | IC50 [1] [nM] | MC1R binding affinity (MC1R)
CCCC[C@H](NC(=O)CNC(=O)CNC(=O)CCC(C(=O)O)N1CCN(CC(=O)O)CCN(CC(=O)O)CC1)C(=O)N[C@H]1CC(=O)NCCCC[C@@H](C(N)=O)NC(=O)[C@H](Cc2c[nH]c3ccccc23)NC(=O)[C@H](CCCNC(=N)N)NC(=O)[C@@H](Cc2ccccc2)NC(=O)[C@H](Cc2c[nH]cn2)NC1=O (stereo partly drawn) [NODAGA-GGNle-CycMSHhex, 1,4,7-triazacyclononane,1-gluteric acid-4,7-acetic acid-GlyGlyNle-c[Asp-His-DPhe-Arg-Trp-Lys]-CONH2] ({NODAGA}-GG[Nle]DH[dF]RWK-NH2; lactam 4-9) | 0.87 ± 0.12 | 
[Nle^4, D-Phe^7]-α-MSH [NDP-MSH] |  | sub-nanomolar MC1R binding affinity
